Measurements from PMC10240386 (Cell chemical biology, 2023).
Read-outs that look alike come from different tables or passages of the source.

Key:
Pf20S β5 = Pf20S β5 (Plasmodium falciparum, UniProt A0A5K1K7U1+Q8IJT1); experiment: biochemical; type: biochemical; conditions: for activity against Pf20S: Pf20S β5
Pf Dd2^WT = experiment: Parasite growth inhibition assay, erythrocytic stage; type: cell-based, Plasmodium falciparum; conditions: for EC50: read-out: EC50 Pf Dd2^WT
Dd2β6^A117D = experiment: as above; type: cell-based, Plasmodium falciparum
HepG2 cells = experiment: HepG2 cell viability assay; type: cell-based; conditions: read-out: HepG2
[1] = system: DHA-resistant clones DR1, DR2, DR4 derived from Dd2; experiment: Standard 72-h in vitro assay on DHA-resistant clones; type: cell-based, Plasmodium falciparum; conditions: standard 72-h assay
Dd2β6^A117DK13^R539T = experiment: Parasite growth inhibition, dual resistant strain; type: cell-based, Plasmodium falciparum
human i-20S β5i = human i-20S β5i (Homo sapiens, UniProt P20618+P28062); experiment: Proteasome IC50 determination, human i-20S β5i; type: biochemical
Summary of the method: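 Human i-20S (0.4 nM) assayed in 20 mM HEPES, 0.5 mM EDTA, 0.1 mg/mL BSA, pH 7.5, with 0.02% SDS and 15 µM Ac-ANW-AMC. Pf20S (1 nM) assayed in 50 mM Tris, 5 mM MgCl2, 1 mM DTT, pH 7.4, with 12 nM PA28α, 0.5 µM WLW-VS and 25 µM suc-LLVY-AMC. Test compound given as a 3-fold series, 100–0.0017 µM final. AMC read at 360/460 nm for 1–2 h; velocities fitted to a dose-response equation. Run in duplicate or triplicate.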

human c-20S β5c = human c-20S β5c (Homo sapiens, UniProt P20618+P28074); experiment: Proteasome IC50 determination, human c-20S β5c; type: biochemical
Summary of the method: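 Human c-20S (0.2 nM) assayed in 20 mM HEPES, 0.5 mM EDTA, 0.1 mg/mL BSA, pH 7.5, with 0.02% SDS and 25 µM suc-LLVY-AMC. Pf20S (1 nM) assayed in 50 mM Tris, 5 mM MgCl2, 1 mM DTT, pH 7.4, with 12 nM PA28α, 0.5 µM WLW-VS and 25 µM suc-LLVY-AMC. Test compound given as a 3-fold series, 100–0.0017 µM final. AMC read at 360/460 nm for 1–2 h; linear velocities fitted to a dose-response equation. Run in duplicate or triplicate.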

Dd2β5^A49S = experiment: Parasite growth inhibition assay, erythrocytic stage; type: cell-based, Plasmodium falciparum
P. berghei ANKA lux = experiment: In vivo efficacy in mice infected with P. berghei ANKA lux; parameters: species or system Swiss Webster mice
[2] = system: P. berghei G2025^R551T (K13^R551T); experiment: Modified Peters' 4-day suppressive test for recrudescence, ART-resistant strain; type: in vivo, Swiss Webster mice; conditions: ART 50 mg/kg, ATZ4 100 mg/kg i.p. day 0 to day 2
[3] = system: Pf20S β5 in lysate of Dd2^WT; experiment: Blocking of MV151 labeling in parasite lysate; type: binding, Plasmodium falciparum; conditions: 1 h preincubation of Dd2^WT lysate
Summary of the method: (§1)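 Dd2 wild-type or mutant parasite pellets lysed on ice for 1 h in 50 mM Tris-HCl, 5 mM MgCl2, 1 mM DTT, pH 7.4, then centrifuged; protein quantified by BCA. 5–10 µg of lysate protein preincubated with test compound for 1 h at 37°C. MV151 added at 2 µM final for a further 1 h at 37°C, protected from light. Run on 12% Bis-Tris SDS-PAGE and scanned at Cy3/TAMRA (λex 532, λem 560 nm).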

Pf20Sβ6^A117D = experiment: Blocking of MV151 labeling in parasite lysate; type: binding, Plasmodium falciparum; conditions: 1 h preincubation of Dd2β6^A117D lysate
Summary of the method: as §1

Pf20Sβ5^A49S = experiment: Blocking of MV151 labeling in parasite lysate; type: binding, Plasmodium falciparum; conditions: 1 h preincubation of Dd2β5^A49S lysate
Summary of the method: as §1

[4] = system: intracellular Pf20S β5 with the β6^A117D mutation; experiment: Intraparasitic hybrid activation and proteasome inhibition assay; type: cell-based, Plasmodium falciparum; conditions: ATZ4 700 nM, Dd2β6^A117D parasites, compared with WT
Summary of the method: (§2)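 Dd2 wild-type and mutant lines grown synchronized to 5–8% parasitemia. Early-trophozoite infected erythrocytes pulsed 6 h with test compound (700 or 800 nM) or DMSO, then washed four times in complete medium. Parasites released with saponin, washed in cold PBS and lysed in 20 mM Tris-HCl, 5 mM MgCl2, 1 mM DTT, pH 7.4. Equal lysate amounts labeled with 2 µM MV151 for 1 h at 37°C, separated by SDS-PAGE and scanned on the TAMRA channel.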

[5] = system: intracellular Pf20S β5 with the β5^A49S mutation; experiment: as above; type: cell-based, Plasmodium falciparum; conditions: ATZ4 700 nM, Dd2β5^A49S parasites, compared with WT
Summary of the method: as §2

[6] = EC50 fold change, three experiments (Figure 6B)

Q: Which “activity against Pf20S” value (Pf20S β5) does the source give for `C[C@H]1[C@@H](CC(=O)NCCCC(=O)N[C@@H](CC(=O)NC(C)(C)C)C(=O)NCCNC(=O)c2cc(-c3ccccc3F)ccc2F)O[C@@H]2O[C@@]3(C)CC[C@H]4[C@H](C)CC[C@@H]1[C@@]24O3` [Deoxy-ATZ4, (S)-N4-(tert-butyl)-N1-(2-(2′,4-difluoro-[1,1′-biphenyl]-3-carboxamido)ethyl)-2-(4-(2-((2R,3R,3aS,3a1R,6R,6aS,9S,10aR)-3,6,9-trimethyldecahydro-10aH-3a1,9-epoxyoxepino [4,3,2-ij]isochromen-2-yl)acetamido)butanamido)succinamide] here?
A: potency comparable with that of PI01

Q: What about the EC50 (Pf Dd2^WT; 72 h growth inhibition in red blood cells, mean ± SD) of the same compound?
A: 21.6 ± 1.4 nM

Q: And the “fold less potent against Dd2β6^A117D compared with Dd2 and Dd2K13^R539T” value (Dd2β6^A117D; [6])?
A: 5.6 fold

Q: And the EC50 (HepG2 cells; 72 h cell viability, mean ± SD)?
A: 10.8 µM

Q: What about the “susceptibility of DHA-resistant clones compared with WT Dd2” value [1] of the same compound?
A: equally susceptible

Q: And the “fold less potent against Dd2β6^A117DK13^R539T compared with Dd2 and Dd2K13^R539T” value (Dd2β6^A117DK13^R539T; [6])?
A: 11.0 fold

Q: Which results are given for `C[C@H]1[C@@H](CC(=O)NCCCC(=O)N[C@@H](CC(=O)NC(C)(C)C)C(=O)NCCNC(=O)c2cc(-c3ccccc3F)ccc2F)O[C@@H]2O[C@@]3(C)CC[C@H]4[C@H](C)CC[C@@H]1[C@@]24OO3` [ATZ4, (S)-N4-(tert-butyl)-N1-(2-(2′,4-difluoro-[1,1′-biphenyl]-3-carboxamido)ethyl)-2-(4-(2-((3R,5aS,6R,8aS,9R,10R,12R,12aR)-3,6,9-trimethyldecahydro-12H-3,12-epoxy[1,2]dioxepino[4,3-i]isochromen-10-yl)acetamido)butanamido)succinamide]?
A: IC50 (Pf20S β5): 4.3 ± 0.9 nM; activity against Pf20S (Pf20S β5): potency comparable with that of PI01; IC50 (human i-20S β5i): 200 ± 57 nM; IC50 (human c-20S β5c): 890 ± 140 nM; times more potent than ART1 against Dd2 (Pf Dd2^WT; EC50 ratio): 10 times; EC50 (Pf Dd2^WT; Plasmodium falciparum, DD2, Erythrocyte, 72 h): 4.3 ± 1.3 nM; fold improvement over PI01 against Dd2β6^A117D (Dd2β6^A117D): ≥ 5 fold; fold more resistant / reduced potency, Dd2β6^A117D versus parental Dd2 (Dd2β6^A117D; EC50 ratio): ≤ 2.9 fold; EC50 (Dd2β6^A117D; Plasmodium falciparum, 72 h, read-out: EC50 Dd2β6^A117D): 6.7 ± 2.2 nM; fold improvement over PI01 against Dd2β5^A49S (Dd2β5^A49S): > 100 fold; fold more resistant / reduced potency, Dd2β5^A49S versus parental Dd2 (Dd2β5^A49S; EC50 ratio): ≤ 3.6 fold; EC50 (Dd2β5^A49S; Plasmodium falciparum, 72 h, read-out: EC50 Dd2β5^A49S): 5.9 ± 1.9 nM; EC50 (HepG2 cells; Homo sapiens, HepG2, 72 h): 9.4 µM; effect on parasite load (P. berghei ANKA lux; 10 mg/kg i.p. once daily day 3 to day 6, luminescence on day 7): no detectable effect; decrease in parasite load (P. berghei ANKA lux; 25 mg/kg i.p. once daily day 3 to day 6, luminescence on day 7): 1.2 log10; decrease in parasite load (P. berghei ANKA lux; 50 mg/kg i.p. once daily day 3 to day 6, luminescence on day 7, to below the limit of detection): > 3 log10; mice with positive blood smear on day 6 [2]: 0%; mice with positive blood smear on day 8 [2]: 0%; mice with positive blood smear on day 10 [2]: 60%; susceptibility of DHA-resistant clones compared with WT Dd2 [1]: equally susceptible; blocking of MV151 labeling of β5 [3]: dose dependently blocked labeling of β5; blocking of MV151 labeling of β5 (Pf20Sβ6^A117D): prevented PI01 and ATZ4 from inhibiting; blocking of MV151 labeling of β5 (Pf20Sβ5^A49S): prevented PI01 and ATZ4 from inhibiting; inhibition of Pf20S β5 labeling by MV151 after 6 h pulse and washing [4]: similarly effective; inhibition of Pf20S β5 labeling by MV151 after 6 h pulse and washing [5]: similarly effective; potency across Dd2, Dd2β6^A117D, Dd2K13^R539T and Dd2β6^A117DK13^R539T (Dd2β6^A117DK13^R539T): equipotent
